# Measured values from different studies.
# Each line is one published result; the experiments were not run side by side.
# Target: Receptor tyrosine-protein kinase erbB-4 (ERBB4, Homo sapiens, UniProt Q15303)
SMILES,assay,conditions,endpoint,value
C=CC(=O)N1CCC[C@@H](n2nc(-c3ccc(Oc4ccccc4)cc3)c3c(N)ncnc32)C1,"enzyme activity, inhibitor",1 µM,inhibition,100%
C1=C/COCc2cc(ccc2OCCN2CCCC2)Nc2nccc(n2)-c2cccc(c2)COC/1,binding,0.1 µM,remaining binding,88%
CC#CC(=O)N1CCC[C@H]1c1nc(-c2ccc(C(=O)Nc3ccccn3)cc2)c2c(N)nccn12,"enzyme activity, inhibitor",1 µM,inhibition,96%
CCCCC(=O)Nc1ccc(-c2ccc3ncn(CCC)c(=O)c3c2)cn1,"binding, competition with immobilised ligand",0.5 µM,remaining binding,100%
COc1ccc2oc(-c3ccc4nc(N)oc4c3)c/c(=N\c3ccccc3NC(=O)CCN)c2c1,binding,1 µM,remaining binding,109%
CN1CCN(C(=O)c2ccc(NC(=O)Nc3ccc(N(C)c4ccnc(Nc5ccc(CS(C)(=O)=O)cc5)n4)cc3)cc2)CC1,"binding, competition with immobilised ligand",1 µM,remaining binding,77%
C#Cc1cnc(Nc2ccnc(CO)c2)nc1Nc1ccccc1S(C)(=O)=NC#N (centres unmarked),cell-free assay,1 µM,remaining signal,86%
C#Cc1cc(-c2cc(Nc3nc(N[C@@H](C)c4ccc(F)cn4)ncc3Cl)n[nH]2)ccc1C=O,"enzyme activity, inhibitor",0.2 µM,inhibition,54.3%
COc1c(Cl)cccc1Nc1c(-c2ccncc2OC[C@@H]2COCCO2)[nH]c2c1C(=O)NCC2,"enzyme activity, inhibitor, radiometric",1 µM,inhibition,> 80%
Cc1ccc(NC(=O)c2ccnc(C(F)(F)F)c2)cc1-c1cc(OCCO)nc(N2CCOCC2)c1,"binding, competition with immobilised ligand",1 µM,remaining binding,99%
N#Cc1ccc(NC(=O)Nc2ccccc2)cc1,"cell-free assay, competition with immobilised ligand",25 µM,remaining binding,100%
